Data on one molecule can be found in ChEMBL document CHEMBL3822431, “Hydroxychalcone inhibitors of Streptococcus mutans glucosyl transferases and biofilms as potential anticaries agents” (Bioorg Med Chem Lett, 2016).

This experiment concerns the target T1, Glucosyltransferase-SI (Streptococcus mutans serotype c (strain ATCC 700610 / UA159)) (UniProt P13470).
T1 sequence (whole entry): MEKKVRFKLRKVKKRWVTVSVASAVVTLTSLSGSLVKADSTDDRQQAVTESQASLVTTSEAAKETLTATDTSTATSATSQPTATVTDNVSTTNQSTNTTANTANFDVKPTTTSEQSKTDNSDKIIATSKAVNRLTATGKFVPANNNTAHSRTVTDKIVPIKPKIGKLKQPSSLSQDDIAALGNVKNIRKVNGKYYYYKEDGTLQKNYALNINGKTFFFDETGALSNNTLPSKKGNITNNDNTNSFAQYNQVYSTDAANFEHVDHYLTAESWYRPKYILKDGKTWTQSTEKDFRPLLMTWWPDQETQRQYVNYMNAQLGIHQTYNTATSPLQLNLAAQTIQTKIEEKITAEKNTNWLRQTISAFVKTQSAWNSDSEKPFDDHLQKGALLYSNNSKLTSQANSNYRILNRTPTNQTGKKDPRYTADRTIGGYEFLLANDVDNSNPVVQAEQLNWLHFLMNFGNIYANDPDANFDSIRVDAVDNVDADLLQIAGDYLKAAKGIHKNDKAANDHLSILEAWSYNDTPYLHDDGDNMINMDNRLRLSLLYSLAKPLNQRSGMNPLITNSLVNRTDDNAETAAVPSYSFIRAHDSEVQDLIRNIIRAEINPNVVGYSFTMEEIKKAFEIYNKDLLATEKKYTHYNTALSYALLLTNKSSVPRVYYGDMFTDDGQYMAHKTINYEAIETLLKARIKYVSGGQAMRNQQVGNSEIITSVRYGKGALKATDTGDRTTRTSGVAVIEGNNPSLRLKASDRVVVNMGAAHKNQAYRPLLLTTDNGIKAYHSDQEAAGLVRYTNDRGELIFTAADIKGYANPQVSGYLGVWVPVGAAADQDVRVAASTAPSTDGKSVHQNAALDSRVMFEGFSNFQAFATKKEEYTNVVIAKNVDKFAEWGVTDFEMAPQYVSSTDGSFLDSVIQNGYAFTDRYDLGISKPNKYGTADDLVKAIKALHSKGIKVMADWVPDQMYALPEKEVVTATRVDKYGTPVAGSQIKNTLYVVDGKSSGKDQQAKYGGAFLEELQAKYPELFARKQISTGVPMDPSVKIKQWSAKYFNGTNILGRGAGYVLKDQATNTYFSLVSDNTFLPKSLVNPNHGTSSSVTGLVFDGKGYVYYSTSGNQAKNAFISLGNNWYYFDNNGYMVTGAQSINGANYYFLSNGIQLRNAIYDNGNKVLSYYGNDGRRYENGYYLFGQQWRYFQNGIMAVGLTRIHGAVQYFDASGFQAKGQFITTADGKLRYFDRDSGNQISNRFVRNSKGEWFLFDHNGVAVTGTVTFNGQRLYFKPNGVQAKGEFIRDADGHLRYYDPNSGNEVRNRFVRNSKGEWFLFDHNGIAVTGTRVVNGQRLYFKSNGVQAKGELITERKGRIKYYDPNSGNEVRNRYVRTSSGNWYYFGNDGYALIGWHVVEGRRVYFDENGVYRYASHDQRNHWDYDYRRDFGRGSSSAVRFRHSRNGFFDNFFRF
Nature of the experiment: Inhibition of Wild-type Streptococcus mutans UA159 glucosyltransferase C by zymography. In outline:
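S. mutans UA159 wild type co-incubated with compound at different concentrations; Gtfs concentrated from supernatants, separated by SDS-PAGE and assayed by zymography, glucan band intensity reflecting enzyme activity.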

Take `O=C(/C=C\c1ccc(O)cc1O)c1cccc(O)c1`: the inhibition result was “Dose-dependent effect”.
